Assays:
[1] = Half life in rat at 0.25 mg/kg, iv; type: ADME, organism-based; set-up: dose 0.25 mg/kg, route intravenous; settings: in vivo
In short: (§1)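 Intravenous dosing at 0.25 mg/kg in fed rats, given as a solution in DMSO/solutol/mannitol (2.5/10/87.5).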

Rattus norvegicus [2] = assay: Dose-normalized AUC in rat at 0.25 mg/kg, iv; type: ADME, organism-based; set-up: dose 0.25 mg/kg, route intravenous; settings: in vivo; in short: as §1
Hepatocyte [3] = assay: Drug metabolism in rat hepatocytes assessed as formation of -[2H]-6-(5-((N-((2R,3S)-3-(((3R,3aS,6aR)-hexahydrofuro[2,3-b]furan-3-yloxy)carbonylamino)-2-hydroxy-4-(4-((2-methylthiazol-4-yl)methoxy)phenyl)butyl)-N-isobutylsulfamoyl)methyl)-2-methoxyphenoxy)-3,4,5-trihydroxytetrahydro-2H-pyran-2-carboxylic acid at 10 uM after 4 hrs by LC/MS/MS analysis; type: ADME, cell-based
[4] = Plasma clearance in rat at 0.25 mg/kg, iv; type: ADME, organism-based; set-up: dose 0.25 mg/kg, route intravenous; in short: as §1
Hepatocyte [5] = assay: Drug metabolism in human hepatocytes assessed as formation of -[2H]-(3R,3aS,6aR)-hexahydrofuro[2,3-b]furan-3-yl (2S,3R)-4-(1-(3,4-dihydroxyphenyl)-N-isobutylmethylsulfonamido)-3-hydroxy-1-(4-((2-methylthiazol-4-yl)methoxy)phenyl)butan-2-ylcarbamate at 10 uM after 4 hrs by LC/MS/MS analysis; type: ADME, cell-based
Rattus norvegicus [6] = assay: Dose-normalized AUC in rat at 0.25 mg/kg, iv co-administered with 4 mg/kg of ritonavir; type: ADME, organism-based; settings: in vivo
In short: (§2)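 Fed rats received 0.25 mg/kg intravenously as a DMSO/solutol/mannitol (2.5/10/87.5) solution, with ritonavir co-administered at 4 mg/kg.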

[7] = Plasma clearance in rat at 0.25 mg/kg, iv co-administered with 4 mg/kg of ritonavir; type: ADME, organism-based; in short: as §2
[8] = Half life in rat at 0.25 mg/kg, iv co-administered with 4 mg/kg of ritonavir; type: ADME, organism-based; settings: in vivo; in short: as §2

half-life [1] | AUC/dose (Rattus norvegicus [2]) | Stability (Hepatocyte [3]) | clearance [4] | Stability (Hepatocyte [5]) | AUC/dose (Rattus norvegicus [6]) | clearance [7] | half-life [8] | SMILES
12 min | 64 ng·h/mL/mg | Unstable | 64 mL/min/kg | Unstable |  |  |  | [2H]C1([2H])Oc2ccc(S(=O)(=O)N(C[C@@]([2H])(O)[C@H](Cc3ccc(OC([2H])([2H])c4csc(C)n4)cc3)NC(=O)O[C@@]3([2H])CO[C@@]4([2H])OCC[C@H]43)C([2H])([2H])C([2H])(C([2H])([2H])[2H])C([2H])([2H])[2H])cc2O1
12 min | 59 ng·h/mL/mg |  | 59 mL/min/kg |  |  |  |  | [2H]C1([2H])C[C@@H]2[C@H](O1)OC([2H])([2H])[C@]2([2H])OC(=O)N[C@@H](Cc1ccc(OC([2H])([2H])c2csc(C)n2)cc1)[C@]([2H])(O)CN(C([2H])([2H])C([2H])(C([2H])([2H])[2H])C([2H])([2H])[2H])S(=O)(=O)c1ccc2c(c1)OC([2H])([2H])O2
12 min | 66 ng·h/mL/mg |  | 65 mL/min/kg |  | 774 ng·h/mL/mg | 5.4 mL/min/kg | 132 min | Cc1nc(COc2ccc(C[C@H](NC(=O)O[C@H]3CO[C@H]4OCC[C@H]43)[C@H](O)CN(CC(C)C)S(=O)(=O)c3ccc4c(c3)OCO4)cc2)cs1 [BRECANAVIR]

Source: ChEMBL document CHEMBL2375288, “Synthesis and pharmacokinetic profile of highly deuterated brecanavir analogs” (Eur J Med Chem, 2013)
